Reference: ChEMBL document CHEMBL1949495, “Synthesis and cytotoxicity evaluation of biaryl-based chalcones and their potential in TNFα-induced nuclear factor-κB activation inhibition” (Eur J Med Chem, 2012)

How the values were obtained:
Assay type in all cases: functional, cell-based
[1] = system: A549; assay: Cytotoxicity against human A549 cells assessed as total cell protein after 48 hrs by SRB assay; settings: A549, 48 h
Method in brief: (§1)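 Cells kept in RPMI-1640 with 2 mM glutamine, 10% FBS, penicillin/streptomycin, 37 °C, 5% CO2. Seeded 5000 cells/well, grown 24 h, then serial dilutions from 10 mM DMSO stocks added in medium (final DMSO 0.5%), triplicate, 48 h. TCA fixation at 4 °C for 1 h, 0.4% SRB stain, dye solubilized in 10 mM Tris pH 10.4, OD 515 nm. IC50 by nonlinear regression of % control viability vs log concentration; experiments repeated at least twice.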

[2] = Cytotoxicity against human CNE2 cells assessed as total cell protein after 48 hrs by SRB assay; settings: CNE-2, 48 h; method in brief: as §1
[3] = system: SW480; assay: Cytotoxicity against human SW480 cells assessed as total cell protein after 48 hrs by SRB assay; settings: SW480, 48 h; method in brief: as §1
[4] = system: MCF7; assay: Cytotoxicity against human MCF7 cells assessed as total cell protein after 48 hrs by SRB assay; settings: MCF7, 48 h; method in brief: as §1
[5] = system: HepG2; assay: Cytotoxicity against human HepG2 cells assessed as total cell protein after 48 hrs by SRB assay; settings: HepG2, 48 h; method in brief: as §1

| SMILES | IC50 [1] [µM] | IC50 [2] [µM] | IC50 [3] [µM] | IC50 [4] [µM] | IC50 [5] [µM] |
| --- | --- | --- | --- | --- | --- |
| COc1ccc(/C=C/C(=O)c2cccc(-c3ccc(F)nc3)c2)cc1O | 2.06 | – | – | – | – |
| COc1cc(/C=C/C(=O)c2ccc(N)c(-c3ccc(F)cc3)c2)cc(Br)c1O | > 50 | 25.5 | 22.9 | 40.5 | 4.73 |
| COc1ccc(/C=C/C(=O)c2cccc(Br)c2)cc1OC | 9.43 | – | – | – | – |
| COc1ccc(/C=C/C(=O)c2ccc(N)c(-c3ccc(OC)c(OC)c3)c2)c(OC)c1 | 2.21 | 8.34 | 9.3 | 6.49 | 2.13 |
| COc1ccc(-c2cc(C(=O)/C=C/c3cc(OC)c(OC)c(OC)c3)ccc2N)cc1OC | 4.62 | 4.33 | 5.63 | 6.58 | 2.68 |
| COc1ccc(OC)c(/C=C/C(=O)c2ccc(N)c(-c3ccc(F)cc3)c2)c1 | 7.04 | 6.71 | 7.83 | 8.92 | 4.01 |
| COc1ccc(/C=C/C(=O)c2cccc(Br)c2)cc1 | 34.2 | – | – | – | – |
| Nc1ccc(C(=O)/C=C/c2ccc(O)c(F)c2)cc1-c1ccc(F)cc1 | 24.5 | 18.1 | 31.7 | 18.3 | 11.7 |
| COc1ccc(/C=C/C(=O)c2cccc(-c3ccc(F)cc3)c2)cc1OC | 11.8 | 5.55 | 6.49 | 11.6 | 5.37 |
| COc1ccc(OC)c(/C=C/C(=O)c2ccc(N)c(-c3ccc(OC)c(OC)c3)c2)c1 | 6.2 | 6.59 | 6.49 | 6.33 | 2.1 |
| COc1ccc(-c2cc(C(=O)/C=C/c3cccc(OC)c3OC)ccc2N)cc1OC | 6.54 | 6.6 | 8.33 | 10.2 | 5.36 |
| COc1ccc(/C=C/C(=O)c2cccc(Br)c2)cc1O | 5.88 | – | – | – | – |
| COc1cc(/C=C/C(=O)c2ccc(N)c(-c3ccc(F)cc3)c2)ccc1O | 12.2 | 5.75 | 8.35 | 10.5 | 4.3 |
| COc1ccc(/C=C/C(=O)c2ccc(N)c(-c3ccc(F)cc3)c2)cc1 | 4.31 | 1.6 | 7.23 | 7.58 | 3.75 |
| COc1ccccc1/C=C/C(=O)c1cccc(-c2cccc(F)c2)c1 | 15.5 | 10.4 | 16.6 | 18.9 | 15.4 |
| COc1cccc(/C=C/C(=O)c2ccc(N)c(-c3ccc(F)cc3)c2)c1OC | 13.3 | 11.3 | 12.5 | 13.3 | 7.37 |
| COc1ccc(-c2cc(C(=O)/C=C/c3ccc(F)cc3)ccc2N)cc1OC | 18 | 7.93 | 14.7 | 19.4 | 8.96 |

| SMILES | IC50 [1] [µM] | IC50 [2] [µM] | IC50 [3] [µM] | IC50 [4] [µM] | IC50 [5] [µM] |
| --- | --- | --- | --- | --- | --- |
| COc1ccc(/C=C/C(=O)c2ccc(NC(C)=O)c(-c3ccc(F)cc3)c2)cc1OC | 7.38 | 2.74 | 5.35 | 15 | 5.63 |
| COc1ccc(/C=C/C(=O)c2ccc(N)c(-c3ccc(F)cc3)c2)cc1O | 0.94 | – | – | – | – |
| O=C(/C=C/c1cccc(-c2ccc(F)cc2)c1)c1ccc(F)cc1 | 12.2 | 7.39 | 13.5 | 14.1 | 12.3 |
| O=C(/C=C/c1ccc(Br)cc1)c1cccc(-c2cccc(F)c2)c1 | 19.8 | 10.5 | 18.2 | 18.3 | 9.92 |
| COc1ccc(/C=C/C(=O)c2cccc(-c3ccc(F)cc3)c2)cc1 | 11.2 | 5.55 | 8.35 | 16.4 | 5.65 |
| COc1cc(/C=C/C(=O)c2ccc(N)c(-c3ccc(F)cc3)c2)cc(OC)c1OC | 6.07 | 4.6 | 6.12 | 9.03 | 4.21 |
| O=C(/C=C/c1cccc(Br)c1)c1cccc(-c2cccc(F)c2)c1 | 9.12 | 6.55 | 8.61 | 12.7 | 6.98 |
| COc1cc(/C=C/C(=O)c2cccc(-c3cccc(F)c3)c2)ccc1O | 9.9 | 5.69 | 6.74 | 14.2 | 6.83 |
| COc1ccc(/C=C/C(=O)c2ccc(N)c(-c3ccc(F)cc3)c2)cc1OC | 8.63 | 3.51 | 6.64 | 15 | 3.78 |
| COc1ccc(/C=C/C(=O)c2cccc(-c3cccc(F)c3)c2)cc1OC | 1.94 | 0.77 | 2.97 | 4.62 | 1.17 |
| O=C(/C=C/c1cccc(-c2ccc(F)cc2)c1)c1ccc(O)cc1 | 8.36 | 5.51 | 12 | 10.8 | 5.12 |
| COc1cccc(/C=C/C(=O)c2cccc(-c3cccc(F)c3)c2)c1OC | 8.9 | 10 | 13.5 | 11.7 | 9.2 |
| O=C(/C=C/c1ccc(Cl)cc1)c1cccc(-c2cccc(F)c2)c1 | 15.4 | 9.06 | 16.9 | 18.2 | 10.4 |
| O=C(/C=C/c1ccccc1Br)c1cccc(-c2cccc(F)c2)c1 | 12.4 | 8.91 | 14.8 | 20 | 12.8 |
| COc1ccc(/C=C/C(=O)c2ccc(N)c(-c3ccc(F)cc3)c2)c(OC)c1 | 14.4 | 6.29 | 12.4 | 10.8 | 7.74 |
| COc1ccc(/C=C/C(=O)c2cccc(-c3cccc(F)c3)c2)cc1O | 0.5 | – | – | – | – |
| COc1ccc(/C=C/C(=O)c2cccc(-c3cccc(F)c3)c2)cc1 | 2.44 | 0.74 | 4.51 | 3.08 | 1.72 |
